These results are taken from ChEMBL document CHEMBL1139824, “Optimization of a pyrazoloquinolinone class of Chk1 kinase inhibitors” (Bioorg Med Chem Lett, 2007).

One test concerns NCI-H1299. Put plainly: Inhibition of camptothecin-induced cell cycle arrest in NCI-H1299 cells after 8 hrs. Format: functional, cell-based. As to conditions: Homo sapiens, NCI-H1299, 8 h. The essentials:
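NCI-H1299 lung carcinoma cells held 16 h in camptothecin to arrest, then exposed to inhibitor a further 8 h. Escape into mitosis scored by mitosis-specific nucleolin phosphorylation, quantified with an antibody-coated bead-based assay.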

In test [1] the target is T1, Serine/threonine-protein kinase Chk1 (Homo sapiens, UniProt O14757).
T1 sequence (O14757 whole entry): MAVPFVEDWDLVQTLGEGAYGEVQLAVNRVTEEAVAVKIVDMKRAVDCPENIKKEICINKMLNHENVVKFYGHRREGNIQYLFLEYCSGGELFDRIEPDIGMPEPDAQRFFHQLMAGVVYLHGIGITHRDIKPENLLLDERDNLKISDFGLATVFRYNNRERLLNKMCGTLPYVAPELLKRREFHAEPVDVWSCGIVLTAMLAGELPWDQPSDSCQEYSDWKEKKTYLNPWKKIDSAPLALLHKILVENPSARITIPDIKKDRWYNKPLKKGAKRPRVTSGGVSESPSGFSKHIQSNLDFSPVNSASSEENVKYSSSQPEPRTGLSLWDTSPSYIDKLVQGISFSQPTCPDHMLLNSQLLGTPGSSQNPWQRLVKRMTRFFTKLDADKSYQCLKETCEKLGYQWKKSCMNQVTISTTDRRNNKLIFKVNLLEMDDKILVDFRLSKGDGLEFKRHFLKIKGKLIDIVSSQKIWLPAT
Put plainly: Inhibition of Chk1 by fluorescence assay.

The EC50 is the concentration needed to bring the measured effect to its halfway point. As a reminder, the IC50 is the midpoint of a concentration-inhibition curve. A high value points to lower potency.

In the test on NCI-H1299, `Cc1[nH]nc2c1c(=O)[nH]c1cc3c(cc12)CCCC3` gave an EC50 of 1210 nM. The molecule further had an IC50 in test [1] of 130 nM.

Turning to `CCn1c(=O)c2c(C)[nH]nc2c2cc3c(cc21)CN(C(=O)CN)CC3`, in the test with NCI-H1299, the half-maximal effective concentration (EC50) is greater than 10000 nM. Moreover, it took 18 nM to reach half-maximal inhibition in test [1] (IC50).

In the test on NCI-H1299, `Cc1[nH]nc2c1c(=O)n(CCN)c1ccc(Cl)cc21` registered an EC50 of 980 nM. Moreover, the IC50 in test [1] stood at 36 nM.

With `Cc1[nH]nc2c1c(=O)n(CCCCN)c1ccc(Cl)cc21`, in the test on NCI-H1299, a half-maximal response (EC50) required 1010 nM. Further, the IC50 in test [1] is 20 nM.

In the test with NCI-H1299, `Cc1[nH]nc2c1c(=O)n(C[C@@H](F)CN)c1cc(C3CCCCC3)c(C3CCCCC3)cc21` displayed an EC50 of 83 nM. This molecule also had an IC50 in test [1] of 3.2 nM.

In turn, `CCn1c(=O)c2c(C)[nH]nc2c2cc3c(cc21)CN(C(=O)NCCN)CC3` returned a concentration giving a half-maximal response (EC50) in the test on NCI-H1299 greater than 10000 nM. The molecule also showed a half-inhibitory concentration (IC50) in test [1] of 12 nM.

Molecule `CCn1c(=O)c2c(C)[nH]nc2c2cc3c(cc21)CN(S(=O)(=O)CCN)CC3` showed a 50% effective concentration (EC50) with NCI-H1299 greater than 10000 nM. In test [1], this molecule gave a half-maximal inhibitory concentration (IC50) of 10 nM.

In turn, `Cc1cccc2c1[nH]c(=O)c1c(C)[nH]nc12` returned a 50% inhibitory concentration (IC50) in test [1] of 1490 nM.

The molecule `CC(=O)Nc1ccc2[nH]c(=O)c3c(C)[nH]nc3c2c1` came in with an IC50 in test [1] of 7080 nM.

Regarding `Cc1[nH]nc2c1c(=O)[nH]c1c(CCCN)c(C3CCCCC3)c(C3CCCCC3)cc12`, 290 nM corresponded to half-maximal inhibition in test [1] (IC50).

The molecule `Cc1ccc2[nH]c(=O)c3c(C)[nH]nc3c2c1` had a 50% inhibitory concentration (IC50) in test [1] of 230 nM.

Regarding `Cc1[nH]nc2c1c(=O)[nH]c1cccc(Cl)c12`, in test [1], the 50% inhibitory concentration (IC50) came to 28900 nM.

In the test on NCI-H1299, `Cc1[nH]nc2c1c(=O)n(CCCN)c1ccc(Cl)cc21` yielded a half-maximal effective concentration (EC50) of 160 nM. In test [1], this molecule displayed an IC50 of 1.2 nM.

Take `Cc1[nH]nc2c1c(=O)[nH]c1ccccc12`: the midpoint of inhibition in test [1], the IC50, lay at 1370 nM.

Turning to `Cc1[nH]nc2c1c(=O)[nH]c1cccc(C)c12`, the IC50 in test [1] was greater than 100000 nM.

For `Cc1[nH]nc2c1c(=O)n(C[C@H](F)CN)c1cc(C3CCCCC3)c(C3CCCCC3)cc21`, a half-maximal effect in the test with NCI-H1299 (EC50) was put at 65 nM. In addition, the IC50 in test [1] was 3.1 nM.

As to `Cc1[nH]nc2c1c(=O)[nH]c1c(/C=C/CN)c(C3CCCCC3)c(C3CCCCC3)cc12`, the IC50 in test [1] stood at 58 nM.

As to `Cc1[nH]nc2c1c(=O)[nH]c1cc3ccccc3cc12`, the response in the test on NCI-H1299 was half-maximal at 710 nM (EC50). Besides, the IC50 in test [1] is 29 nM.

As to `Cc1[nH]nc2c1c(OCCCN)nc1ccc(Cl)cc12`, in the test on NCI-H1299, the response was half-maximal at 10200 nM (EC50). The molecule further had an IC50 in test [1] of 64 nM.

In test [1], `Cc1[nH]nc2c1c(NCCCN)nc1ccc(Cl)cc12` came in with an IC50 of 220 nM.

In the test on NCI-H1299, `Cc1[nH]nc2c1c(=O)[nH]c1ccc(Cl)cc12` gave an EC50 of 2980 nM. For the same molecule, 40 nM corresponded to half-maximal inhibition in test [1] (IC50).

Regarding `Cc1[nH]nc2c1c(NCCN)nc1ccc(Cl)cc12`, the concentration for half-maximal inhibition (IC50) in test [1] amounted to 60 nM.

`Cc1[nH]nc2c1c(OCCN)nc1ccc(Cl)cc12` came in with an IC50 in test [1] of 850 nM.

In the case of `Cc1[nH]nc2c1c(=O)[nH]c1cc(Cl)ccc12`, the half-inhibitory concentration (IC50) in test [1] was found to be 1980 nM.
